This note sets out measurements from ChEMBL document CHEMBL4765333, “Novel NO-releasing scopoletin derivatives induce cell death via mitochondrial apoptosis pathway and cell cycle arrest” (Eur J Med Chem, 2020).

In series [1] the test system is MDA-MB-231. In words: Antiproliferative activity in human MDA-MB-231 cells assessed as inhibition of cell viability at 1.5 to 3 uM pretreated with 10 uM necroptosis inhibitor, necrostatin-1 followed by addition of compound and measured after 48 hrs by MTT assay. It counts as functional, cell-based. Conditions: dose 1.5-3 µM. Put shortly:
(§1)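 MDA-MB-231 cells pretreated 1 h with necrostatin-1 (10 µM) or Z-VAD-FMK (20 µM), then exposed to compound at 1.5, 2 and 3 µM for another 48 h. Inhibition rates by MTT; inhibitors alone also tested 48 h for viability. Mean ± SD, n = 3.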
On the technique in general: Tetrazolium dyes change colour on reduction, which living cells bring about.

The test system of series [2] is MDA-MB-231. Put plainly: Induction of mitochondrial membrane potential depolarization in human MDA-MB-231 cells assessed as proportion of cells with hyperpolarized MMP at 1 uM incubated for 18 hrs by JC-1 staining based flow cytometry (reference value: 98.4%). It counts as functional.
Series [3] has as its system MDA-MB-231. In words: Induction of apoptosis in human MDA-MB-231 cells assessed as increase in cleaved caspase-9 protein expression incubated for 8 hrs by Western blot analysis. It counts as functional, cell-based. Conditions: dose 1.5-6 µM. Put shortly: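 MDA-MB-231 cells (8×10^5 per 60 mm dish) attached 24 h, then exposed 8 h to 1.5, 3 or 6 µM, DMSO as control. Lysates quantified by BCA; 30 µg protein run on 4–20% SDS-PAGE, transferred to PVDF, probed for Bcl-2, Bax, Bad, cleaved caspase-9, cleaved caspase-3 and PARP, with ECL detection. Densitometric relative levels; three experiments.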
Background: Immunoblotting shows a protein as a band on a membrane.

In series [4] the test system is MDA-MB-231. Put plainly: Induction of cell cycle arrest in human MDA-MB-231 cells assessed as accumulation at G2/M phase at 1 uM measured after 24 hrs by propidium iodide staining based flow cytometric method (reference value: 18.55%). It counts as functional. A general note: A flow cytometer gives signals particle by particle.
For series [5], the system named is MDA-MB-231. In words: Induction of apoptosis in human MDA-MB-231 cells assessed as necrotic cells at 1.5 uM after 24 hrs by Annexin V/propidium iodide based flow cytometric analysis (reference value: 0.019%). It counts as functional. The method in brief:
(§2)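 MDA-MB-231 cells (2×10^5/well) attached 24 h, then treated 24 h with 1, 1.5, 2 or 3 µM, DMSO as control. Cells harvested, PBS-washed, resuspended in binding buffer, stained with Annexin V and PI for 30 min at 37°C in the dark, and analysed by flow cytometry for quadrant percentages; three experiments.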

For series [6], the system named is MDA-MB-231. In words: Induction of cell cycle arrest in human MDA-MB-231 cells assessed as accumulation at G2/M phase at 2 uM measured after 24 hrs by propidium iodide staining based flow cytometric method (reference value: 18.55%). It counts as functional.
The subject of another series is MDA-MB-23. Put plainly: Inhibition of colony formation in human MDA-MB-231 cells incubated for 24 hrs followed by culturing in fresh medium for 10 days by crystal violet staining based assay. It counts as functional, cell-based. Conditions: dose 0.25-1 µM. The method in brief: (§3)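 MDA-MB-231 seeded at 1.5×10^3 cells/well, 24 h attachment, then 24 h exposure to compound (0.25, 0.5, 1 µM) or DMSO; fresh medium for a further 10 days. Fixed in 4% paraformaldehyde 0.5 h at 4°C, crystal violet stained, dye dissolved in DMSO and absorbance read at 590 nm; performed three times.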

In series [7] the test system is MDA-MB-231. Put plainly: Induction of cell cycle arrest in human MDA-MB-231 cells assessed as accumulation at S phase at 1.5 uM measured after 24 hrs by propidium iodide staining based flow cytometric method (reference value: 36.25%). It counts as functional.
Series [8] concerns MDA-MB-231. In words: Induction of apoptosis in human MDA-MB-231 cells assessed as necrotic cell at 1 uM after 24 hrs by Annexin V/propidium iodide staining based flow cytometric analysis (reference value: 0.019%). It counts as functional. The method in brief:
as §2

Series [9] has as its system MDA-MB-231. In words: Induction of apoptosis in human MDA-MB-231 cells assessed as necrotic cells at 3 uM after 24 hrs by Annexin V/propidium iodide based flow cytometric analysis (reference value: 0.019%). It counts as functional. The method in brief:
as §2

Series [10] in a line: Prodrug release in human MDA-MB-231 cells assessed as increase in intracellular NO level at 25 uM measured after 2.5 hrs by total nitric oxide assay. It counts as ADME, cell-based. Conditions: mda-mb-23, 2.5 h. Put shortly:
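MDA-MB-231 (2×10^5 cells/well) cultured 24 h, then treated 2.5 h with compound at 25 µM or DMSO. Cells harvested, lysed in nitric oxide assay buffer 1 h on ice; lysate NO quantified with a total nitric oxide assay kit. Mean ± SD, n = 3.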

The next series has as its system HepG2. Put plainly: Anticancer activity against human HepG2 cells assessed as inhibition of cell proliferation measured after 48 hrs by MTT assay. It counts as functional, cell-based. Particulars: HepG2, 48 h. Put shortly:
(§4)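 Cells seeded at ~5,000/well, grown 24 h to partial monolayer, then exposed 48 h at 37°C, 5% CO2 to 0.5, 1, 2, 4, 10 and 20 µM (DMSO ≤0.1%). MTT final 0.5 mg/ml for 4 h, formazan dissolved in DMSO, A570. Survival expressed as % of untreated control; IC50 from dose-response curves; three independent experiments. MDA-MB-231, MCF-7, HepG2 in DMEM; A549 and LO-2 in RPMI-1640; 10% FBS.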

The test system of series [11] is MDA-MB-231. In words: Inhibition of colony formation in human MDA-MB-231 cells at 0.25 uM incubated for 24 hrs followed by culturing in fresh medium for 10 days by crystal violet staining based assay. It counts as functional, cell-based. The method in brief: as §3
Series [12] relates to MDA-MB-231. In words: Induction of mitochondrial membrane potential depolarization in human MDA-MB-231 cells assessed as proportion of cells with hyperpolarized MMP at 1.5 uM incubated for 18 hrs by JC-1 staining based flow cytometry (reference value: 98.4%). It counts as functional.
Series [13] concerns MDA-MB-231. Put plainly: Induction of mitochondrial membrane potential depolarization in human MDA-MB-231 cells assessed as proportion of cells with depolarized MMP at 1 uM incubated for 18 hrs by JC-1 staining based flow cytometry (reference value: 0.72%). It counts as functional.
Series [14] is described as follows: Induction of intracellular reactive oxygen species generation in human MDA-MB-231 cells assessed as proportion of FL1-H negative cells at 1 uM measured after 24 hrs by DCFH-DA staining based flow cytometry analysis (reference value: 52.2%). It counts as functional, MDA-MB-23.
The nature of series [15]: Induction of intracellular reactive oxygen species generation in human MDA-MB-231 cells assessed as proportion of FL1-H positive cells at 1 uM measured after 24 hrs by DCFH-DA staining based flow cytometry analysis (reference value: 47.8%). It counts as functional, MDA-MB-23.
In series [16] the test system is MDA-MB-231. Put plainly: Induction of apoptosis in human MDA-MB-231 cells assessed as late apoptotic cells at 2 uM after 24 hrs by Annexin V/propidium iodide based flow cytometric analysis (reference value: 0.038%). It counts as functional. The method in brief:
as §2

Series [17] concerns MDA-MB-231. In words: Antiproliferative activity against human MDA-MB-231 cells assessed as inhibition of cell proliferation rate at 4 uM pretreated with 40 uM NO scavenger, hemoglobin for 2 hrs followed by addition of compound and measured after 48 hrs by MTT assay. It counts as functional. Put shortly: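 MDA-MB-231 cells pretreated 2 h with the NO scavenger hemoglobin (2.5, 5, 10, 20, 40 µM), then given compound at 4 µM for a further 48 h. Inhibition rate read by MTT assay; mean ± SD, n = 3.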

The next series deals with L02. In words: Cytotoxicity against human L02 cells assessed as reduction in cell viability measured after 48 hrs by MTT assay. Particulars: L02, 48 h. It counts as cell-based. The method in brief:
as §4

The subject of series [18] is MDA-MB-231. Put plainly: Antiproliferative activity in human MDA-MB-231 cells assessed as inhibition of cell viability at 1.5 to 3 uM pretreated with 20 uM apoptosis inhibitor, Z-VAD-FMK followed by addition of compound and measured after 48 hrs by MTT assay. Particulars: dose 1.5-3 µM. It counts as functional, cell-based. The method in brief: as §1

The structures appear in SMILES notation. Active and inactive are the calls of the source. The rule behind the calls is not given here.

Turning to `COc1cc2cc(N)c(=O)oc2cc1OCCCOc1no[n+]([O-])c1S(=O)(=O)c1ccccc1`, the outcome with MDA-MB-231 [1] and in the series with MDA-MB-231 [18] was inactive. Also, the Activity in the series with MDA-MB-231 [2] was 93.2%; in the series with MDA-MB-231 [3] it was “Dose-dependent effect”; in the series with MDA-MB-231 [4] it was 24.58%; in the series on MDA-MB-231 [5], 0.31%; in the series on MDA-MB-231 [6] it was 40.29%; in the series with MDA-MB-231 [7] it was 22.92%. The Activity in the series on MDA-MB-231 [8] is 0.21%; with MDA-MB-231 [9] it was 0.31%; with MDA-MB-231 [12], 81.4%; in the series with MDA-MB-231 [13], 5.4%; in series [14], 35%; in series [15], 65%. Further, the Activity with MDA-MB-231 [16] is 15.8%. In the series on MDA-MB-23, the inhibition – broadly, the drop in the measured response relative to a control, in per cent – is “Dose-dependent effect”. Further, in series [10], the Drug metabolism result is on record as “Metabolite_Detected”. Also, the concentration for half-maximal inhibition (IC50) – broadly, the midpoint of a concentration-inhibition curve – was determined as 2.81 µM in the series on HepG2 and 9.16 µM with L02. The inhibition entry in the series on MDA-MB-231 [11] is “Active”. In the series on MDA-MB-231 [17], the inhibition at 4 µM came out at 39.5%.
